Bioassay records deposited in PubChem BioAssay by Johns Hopkins Ion Channel Center.
RGS4 block: RGS4 inhibitors, primary screen, cell-based, HEK293 M3R inducible RGS4, calcium flux; Regulator of G-protein signaling 4 (Homo sapiens), P49798; Fluo-4 calcium flux; hits give high values; triggered by carbachol at its EC20; B-score at 10 µM; 310,000 tested, 0.45% active; AID 463165, 2010;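 active = B-score, a plate-corrected calcium signal, over three deviations above library mean, with baseline fluorescence within five deviations of library mean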;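 note: RGS4 expression induced by doxycycline in cells with stable M3 receptor; B-score is computed from the integrated fluorescence ratio over baseline after carbachol; higher B-score means a larger calcium signal and so more RGS4 inhibition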
Target sequence (P49798 whole entry, looked up): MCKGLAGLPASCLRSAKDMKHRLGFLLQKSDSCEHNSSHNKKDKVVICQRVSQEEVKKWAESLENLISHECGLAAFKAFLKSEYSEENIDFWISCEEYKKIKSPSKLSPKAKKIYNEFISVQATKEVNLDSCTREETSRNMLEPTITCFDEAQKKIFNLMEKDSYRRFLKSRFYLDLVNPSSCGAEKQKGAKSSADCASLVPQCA
MrgX1 ag: agonists of human MrgX1 receptor, primary screen, HEK293 cells, Fluo-4 calcium flux; 310,000 tested, 0.44% active; Mas-related G-protein coupled receptor member X1 (Homo sapiens), Q96LB2; Fluo-4 calcium fluorescence, agonist mode; hits give high values; B-score at 10 µM; AID 588627, 2011;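 active = calcium response B-score plate-corrected fluorescence ratio at least 3 library SD, with starting fluorescence B-score inside 5 SD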
Target sequence (Q96LB2 whole entry, looked up): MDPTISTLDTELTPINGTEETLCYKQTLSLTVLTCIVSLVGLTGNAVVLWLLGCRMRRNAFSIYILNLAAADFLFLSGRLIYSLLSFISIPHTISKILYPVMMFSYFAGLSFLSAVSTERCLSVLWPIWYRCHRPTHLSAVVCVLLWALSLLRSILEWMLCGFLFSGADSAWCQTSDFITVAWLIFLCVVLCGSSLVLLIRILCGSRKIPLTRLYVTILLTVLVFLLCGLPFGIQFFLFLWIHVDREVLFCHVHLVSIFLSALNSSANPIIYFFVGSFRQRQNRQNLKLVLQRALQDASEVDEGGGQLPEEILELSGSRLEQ
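System: HEK293 cells stably expressing human MrgX1 receptor; Dosing: test compound in the initial addition of three; Schedule: overnight plating, then 30 min 37 °C plus 30 min room-temperature dye loading; Detection: kinetic calcium dye fluorescence, Fluo-4 NW; Controls: per-plate positive and negative controls for Z′ factor.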
RGS4 pot: RGS4 potentiators or activators, primary screen, cell-based, HEK293 M3R inducible RGS4, calcium flux; 310,000 tested, 0.92% active; carbachol calcium flux Fluo4; hits give low values; B-score at 10 µM;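 active = B-score of the integrated calcium signal more than 4 SD below the library mean, with starting fluorescence not abnormally high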;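 note: negative B-score means reduced calcium response which marks RGS4 activation or potentiation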
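test system = M3R-expressing HEK293 line, RGS4 induced by doxycycline | probe or stimulus = carbachol at ECmax as muscarinic agonist stimulus | timing = dye loading 30 min 37 °C, buffer rest 30 min RT | signal = calcium dye Fluo4 fluorescence | evaluation = B score from integrated fluorescence ratio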
MrgX1 PAM: positive allosteric modulators of MrgX1, primary screen, HEK293 cells, Fluo-4 calcium flux. FDSS; hits give high values. Mas-related G-protein coupled receptor member X1 (Homo sapiens), Q96LB2. B-score at 10 µM. AID 588675, 2011. 310,000 tested, 0.63% active;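 active = plate-corrected calcium response at least 3 library SD above typical, normal starting fluorescence, not activating the receptor alone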;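 note: compound read alongside a low EC10 to EC30 dose of BAM8-22 agonist; peak minus trough fluorescence over baseline measured at the second addition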
MrgX1 antagonist: antagonists of human MrgX1 receptor, primary screen, HEK293 cells, Fluo-4 calcium flux; 310,000 tested, 1.3% active; Mas-related G-protein coupled receptor member X1 (Homo sapiens), Q96LB2; B-score at 10 µM; BAM8-22 antagonism; hits give low values; AID 588676, 2011;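 active = calcium-response B-score plate-corrected more than 3 library SD below zero, starting fluorescence within 5 deviations, no agonist response on first addition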;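 note: peak minus trough fluorescence over baseline after final BAM8-22 challenge near maximal dose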
MrgX1 antag conf: MrgX1 receptor antagonists, duplicate retest, confirmation, HEK293 cells, Fluo-4 calcium flux; 2,300 tested, 19% active; BAM8-22 calcium flux; hits give low values; shares compounds with MrgX1 antagonist; AID 602420, 2012; remaining BAM8-22 calcium response % of control (hits give low values), % at 10 µM;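 active = remaining agonist calcium response no higher than 100% minus 3 SD of agonist-only control wells, with starting fluorescence near control levels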;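 note: agonist BAM8-22 given at a near maximal EC90 to ECmax level; peak minus minimum fluorescence divided by baseline after agonist addition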
HEK293 Ca flux: nonspecific calcium signal in parental HEK293, confirmation, counter-screen for MrgX1 antagonist project, parental HEK293 cells, Fluo-4 calcium flux. shares compounds with MrgX1 antagonist. Fluo-4 calcium fluorescence, FDSS. fluorescence ratio F(max-min)/F0 at 10 µM. 4,000 tested, 2% active;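 active = duplicate-averaged calcium fluorescence ratio at least three times the standard deviation of buffer wells, a nonspecific response in parental cells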
HEK293 Ca counter: calcium response in parental HEK293 cells, primary screen, counter-screen for MrgX1 allosteric activator project, cell-based, Fluo-4 calcium flux, duplicate | shares compounds with MrgX1 antagonist | Fluo-4 fluorescence ratio; hits give high values | fluorescence ratio F(max-min)/F0 at 10 µM | 4,000 tested, 0.4% active;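 active = calcium fluorescence ratio, averaged over duplicates, at least 3 SD of the buffer-well ratio, meaning a nonspecific response in receptor-free cells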;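 note: untransfected parental HEK293 lacking MrgX1 used as counterscreen for MrgX1 allosteric activators; fluorescence change taken during the second addition on a kinetic imager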
HEK293 Ca cntr2: calcium response in parental HEK293 cells, primary screen, counter-screen for MrgX1 agonist project, cell-based, Fluo-4 calcium flux, duplicate, agonist mode; fluorescence ratio F(max-min)/F0 at 10 µM; 4,000 tested, 8.7% active; Fluo-4 calcium fluorescence (FDSS); hits give high values; shares compounds with MrgX1 antagonist;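 active = calcium fluorescence ratio at least three times the spread of buffer wells, meaning a non-specific response in parental cells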
Hits are given with their value; - = inactive; . = no result shown. Hits are enriched below; roughly 3.5% of the tested compounds scored in any of these assays.

SMILES	RGS4 block	MrgX1 ag	RGS4 pot	MrgX1 PAM	MrgX1 antagonist	MrgX1 antag conf	HEK293 Ca flux	HEK293 Ca counter	HEK293 Ca cntr2
O=C(NCC1CCCN1S(=O)(=O)c1cccs1)c1ccc(Cl)cc1 (stereo not given)	-	-	-	-	-5.7	-	-	-	-
COC(Cn1c2c(c3cc(C)ccc31)CCCC2NCc1ccccc1)OC (stereo not given)	-	.	-	.	.	.	.	.	.
CN(CC(=O)Nc1ccc(F)c(F)c1)S(=O)(=O)c1cccc2nsnc12	-	-	-	-	-10	-	-	-	-
O=C(Nc1ccc(Br)cc1)c1ccc(N2C(=O)C3CC=C(Cl)CC3C2=O)cc1 (stereo not given)	-	-	-	-	-	.	.	.	.
CCOC(=O)NN1C(=O)c2ccccc2NC1c1ccc(OC)cc1 (stereo not given)	-	-	-	-	-	.	.	.	.
Cc1onc(-c2c(F)cccc2Cl)c1C(=O)Nc1nnc(C(F)(F)F)s1	-	-	-	-	-5.1	85%	-	-	-
Cc1ccccc1NS(=O)(=O)c1ccc2[nH]c(=O)[nH]c2c1	-	-	-	-	-5.6	-	-	-	-
Cc1cc(NCc2ccco2)n2ncnc2n1	-	-	-	-	-7.1	-	-	-	-
CC(C)CC(c1nnnn1CC1CCCO1)N1CCN(Cc2ccc3c(c2)OCO3)CC1 (stereo not given)	-	-	-	-	-4.99	-	-	-	-
Cc1ccc(CCNC(=O)CCS(=O)(=O)c2ccc(Br)cc2)cc1	-	-	-	-	-8.1	-	-	-	-
Cc1cc2cccc(C)c2nc1SCC(=O)N(C)c1nc(-c2ccccc2)cs1	-	-	-	-	-	.	.	.	.
Cc1ccc(-c2csc(=Nc3cccnc3)n2CCCN2CCCC2=O)cc1C	-	-	-	-	-	.	.	.	.
CCC(C)(C)n1nnnc1C(c1ccc(C)cc1)N1CCN(Cc2ccc3c(c2)OCO3)CC1 (stereo not given)	-	-	-	-	-6.2	-	-	-	-
O=C1C(=O)N(Cc2cccnc2)C(c2ccccn2)/C1=C(/O)c1ccc(F)cc1 (stereo not given)	-	-	-	-	-5.1	-	-	-	-
CN(C)c1ccc(C(=O)Nc2cc(C(F)(F)F)ccc2-n2cncn2)cc1	-	-	-	-	-11	-	-	-	-
Cc1cnc(CNC(=O)c2ccc3oc(Cc4ccc(Cl)cc4)nc3c2)cn1	-	-	-	-	-	.	.	.	.
O=C(Nc1ccc(F)c(Cl)c1)Nc1cnccn1	-	-	-	-	-6.16	-	-	-	-
O=C(c1cccn2c(=O)c3ccccc3nc12)N1CCN(Cc2ccc3c(c2)OCO3)CC1	-	-	-	-	-	.	.	.	.
Cc1nc(N2CCCCC2C)c2c(C)c(C(=O)Nc3cccc(C(F)(F)F)c3)sc2n1 (stereo not given)	-	-	-	-	-	.	.	.	.
Cc1ccccc1C(C(=O)NC1CCCCC1)N(C(=O)CNC(=O)c1ccco1)c1cccnc1 (stereo not given)	-	-	-	-	-	.	.	.	.
CC(=O)N[C@H]1[C@H](OC2CCCCC2)O[C@H](COC(C)=O)[C@@H](OC(C)=O)[C@@H]1OC(C)=O	-	-	-	-	-	.	.	.	.
COc1ccc(C(=O)COC(=O)CCN2C(=O)C3C4CC(C(Br)C4Br)C3C2=O)cc1 (stereo not given)	-	-	-	-	-5.4	-	-	-	-
COc1ccccc1N(CC(=O)NCCSCc1ccccc1)S(C)(=O)=O	-	-	-	-	-	.	.	.	.
COc1cccc(OC)c1C(=O)N1CCN(Cc2ccccc2C)CC1	-	-	-	-	-4.62	-	-	-	-
CCCCc1ncc(CN2CCC(CC3CCCCO3)(C(=O)OCC)CC2)[nH]1 (stereo not given)	-	-	-	-	-	.	.	.	.
SMILES	RGS4 block	MrgX1 ag	RGS4 pot	MrgX1 PAM	MrgX1 antagonist	MrgX1 antag conf	HEK293 Ca flux	HEK293 Ca counter	HEK293 Ca cntr2
COc1cccc(C(=O)N2CCN(C(=O)c3cccc4ccccc34)CC2)c1OC	-	-	-	-	-4.9	85%	-	-	-
O=c1ccc2cc(S(=O)(=O)NCc3ccccc3)ccc2[nH]1	-	-	-	-	-	.	.	.	.
CCC1Oc2ccccc2N(CC(=O)NCc2cccs2)C1=O (stereo not given)	-	-	-	-	-	.	.	.	.
Cn1cnnc1SCCC(=O)Nc1ccc(Cl)cc1	-	-	-	-	-5.8	-	-	-	-
CCOC(=O)CCc1c(C)nc2cc(-c3ccccc3OC)[nH]n2c1=O	-	-	-	-	-	.	.	.	.
COCCNC(=O)c1ccc(C)cc1C	-	-	-	-	-5.3	73%	-	-	-
Cc1ccc(S(=O)(=O)NCC(c2ccco2)N2CCc3ccccc32)cc1 (stereo not given)	-	-	-	-	-5.6	-	-	-	-
CC1Cc2ccccc2N1C(=O)CSc1nc2cc3c(cc2cc1C#N)OCO3 (stereo not given)	.	-	.	-	-8.51	-	-	-	-
COc1ccc(S(N)(=O)=O)cc1C(N)=O	-	-	-	-	-	.	.	.	.
Cc1ccc2nc3sc(C(=O)Nc4ccc(N5CCOCC5)cc4)c(N)c3cc2c1	-	.	-	.	.	.	.	.	.
CS(=O)(=O)c1ccc(C(=O)OCC(=O)N2CCCc3ccccc32)cc1	-	-	-	-	-7.3	85%	-	-	-
C=CCC1C=C(C)CC(CC=C)N1 (stereo not given)	-	-	-	-	-	.	.	.	.
Cc1cccc(Nc2ccc([N+](=O)[O-])cn2)c1	-	-	-	-	-	.	.	.	.
O=C(COC(=O)c1ccc(S(=O)(=O)C(F)F)cc1)NC(=O)NC1CCCCC1	-	-	-	-	-	.	.	.	.
O=C1c2ccccc2OC2(C=Cc3ccccc3O2)N1Cc1ccccc1 (stereo not given)	-	-	-	-	-5	-	-	-	-
CSc1ccc(NC(=O)N2CC=C(n3c(=O)[nH]c4ccccc43)CC2)cc1	-	-	-	-	-4.7	-	-	-	-
CC1CCN(CCCOc2ccc(Cl)cc2Br)CC1	-	-	-	-	-	.	.	.	.
CC(NC(=O)COc1ccccc1F)C1CC2CCC1C2 (stereo not given)	-	-	-	-	-	.	.	.	.
Cc1ccc(-c2nc(NC(=O)CSc3nnnn3-c3ccccc3)ns2)cc1	-	-	-	-	-6.7	-	-	-	-
Cc1ccc(/C(C#N)=C\c2ccc(N3CCOCC3)o2)cc1	-	-	-	-	-	.	.	.	.
